According to PubChem BioAssay AID2152 (The Scripps Research Institute Molecular Screening Center, 2009):
Screen size: about 2,300 compounds; about 25 (1%) were called active. Shown is part of a subset that was picked to be rich in actives. Values without a mark were called inactive.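 The calls were made as follows: active = mean inhibition over three replicate wells above the hit threshold derived in the earlier primary screen (cut at about 45% in these data); inactive = the rest.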

Each compound was assayed on Hepatitis C virus core protein (core106 dimerization) (assay: inhibitors of HCV core protein dimerization, confirmation, biochemical, TR-FRET, triplicate (AID 2152;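 also: 0% = DMSO wells and 100% = unlabelled core106 competitor control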)). Details: TR-FRET GST-/Flag-core106 dimerization, HTRF; at 5 µM; active compounds read high.
Summary of the method: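 Test system – GST- and Flag-tagged HCV core106 peptides, dimerization via antibody TR-FRET · Amount – 17 nM Flag- plus 13.5 nM GST-core106 · Schedule – 4 h incubation, 22.5 °C · Compound dosing – one 5 µM dose, 0.5% DMSO · Detection – TR-FRET, 340 nm excitation, 671/617 nm emission · Reagent – Eu(K)-anti-GST plus XL665-anti-FLAG antibodies · Read-out basis – percent inhibition from emission ratio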

Row | SMILES | inhibition
1 | COc1ccc2c(c1)[nH]c(=O)c1sc3ccccc3c12 | -0.73%
2 | CCN(CC)c1ccc(/C=N/NC(=O)Cc2nnc(NC(=O)Nc3ccccc3)s2)cc1 | -1.4%
3 | COc1ccc(C(=S)N2CCOCC2)cc1OC(=O)c1cc([N+](=O)[O-])c(C)c([N+](=O)[O-])c1 | 3.86%
4 | O=C(NCCN1C(=O)S/C(=C\c2ccc(Cl)c(Cl)c2)C1=O)c1ccc2c(c1)C(=O)N(Cc1ccncc1)C2=O | 6.43%
5 | CC1(OC(=O)CCc2ccccc2)C(=O)C=C2C=C(c3ccc(C#N)cc3)N(c3ccccc3)C=C2C1=O (stereo not drawn) | 1.14%
6 | Cc1ccc(Cc2c(C)nc3nc(SCC(=O)NCCCN4CCCCCC4)nn3c2C)cc1 | 89.8% (active)
7 | Cc1ccc(O)c(N=CC2=C(O)c3ccccc3C2=O)c1 | 7.52%
8 | Cc1cc(-c2csc(NC(=O)c3cc4ccccc4o3)n2)c(C)n1C | 22.5%
9 | O=C(N/N=C/c1ccc(N2CCCCC2)o1)C(O)(c1ccccc1)c1ccccc1 | -3.6%
10 | CCN(CC(=O)Nc1c(F)cccc1F)C(=O)/C=C/c1ccc2ccccc2n1 | 62.5% (active)
11 | Cc1ccc(N2C(=O)N3[C@H](c4ccc(F)cc4)[C@@H]4C(=O)N(C5CCCCC5)C(=O)[C@@H]4[C@]3(Cc3ccccc3)C2=O)cc1 | -1.83%
12 | CN(CC(=O)Nc1c(Cl)cccc1Cl)C(=O)c1cccc(-n2cccc2)c1 | 2.1%
13 | CCOc1ccccc1C1C(C#N)=C(N)SC(N)=C1C#N | 1.92%
14 | Cc1cc(C(=O)CSc2nnc(-c3ccc(OC(F)F)cc3)o2)c(C)n1Cc1cccs1 | -10.5%
15 | Cc1ccc(-c2csc(C3=C(O)CN(NC(=O)c4ccc([N+](=O)[O-])cc4)C3=N)n2)cc1 | 6.2%
16 | O=[N+]([O-])c1ccc(Oc2cc(NC3CCCCCCC3)c([N+](=O)[O-])cc2[N+](=O)[O-])cc1 | -0.42%
17 | COc1ccc(C2C(C#N)=C(N)SC(N)=C2C#N)cc1OC | 2.28%
18 | Cc1ccc(Cn2c(C(C)Nc3nc(-c4ccc(Cl)c([N+](=O)[O-])c4)cs3)nc3cc(C(F)(F)F)ccc32)cc1 (stereo not drawn) | 5.29%
19 | COc1ccc(C2CC(c3ccccc3)=NN2c2ccc(/C=N/NC(=O)c3ccncc3)cc2)cc1 (stereo not drawn) | -1.14%
20 | CCOc1ccc(C2C(C#N)=C(N)SC(N)=C2C#N)cc1OCC | 31.4%
21 | Cc1ccc(NC(=O)c2cc(-c3ccc(C)o3)nc3ccccc23)cc1 | -0.19%
22 | N#CC(=C1CCCC1)c1nc(-c2ccccc2O)cs1 | -2%
23 | O=C(Nc1ccc(N2CCCC2)c(Cl)c1)c1cccc(-c2cc3ccccc3oc2=O)c1 | -5.08%
